# Test results as given in ChEMBL document CHEMBL3227955, “Studies on the mechanism of antiviral action of 1-(beta-D-ribofuranosyl)-1,2,4-triazole-3-carboxamide (ribavirin)” (J Med Chem, 1979).
# pIC50: −log10 of the molar value. The source made the active and inactive calls. The calls are words filed in the database; no cut-off is given here.
# Species: Rattus norvegicus
# Assay: Activity at rat liver nucleoside kinase assessed as phosphorylation using [gamma-32P]-ATP after 10 to 20 mins
# Method in brief: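 Rat liver nucleoside kinase was the 55–90% (NH4)2SO4 fraction of the 144000g supernatant, dialyzed. The medium was 50 mM Tris-HCl pH 8.0, 5 μM MgCl2 (so in the source), 25 mM KCl, 1 mM [γ-32P]ATP, and pyruvate kinase with 2 mM phosphoenolpyruvate. Incubation was 10 or 20 min at 37 °C, stopped by 1 min at 100 °C. Liberated Pi was precipitated with added 0.1 mM K2HPO4.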
row,SMILES,Activity
1,OC[C@H]1O[C@@H](n2cncn2)[C@H](O)[C@@H]1O,inactive
2,CO[C@@H]1[C@H](O)[C@@H](CO)O[C@H]1n1cnc(C(N)=O)n1,inactive
3,CO[C@H]1[C@@H](O)[C@H](n2cnc(C(N)=O)n2)O[C@@H]1CO,inactive
4,NC(=O)c1ncn([C@@H]2O[C@H](CO)[C@@H](O)[C@H]2O)n1,Active
5,Nc1ncnc2c1ncn2[C@@H]1O[C@H](CO)[C@@H](O)[C@H]1O,Active
6,O=C(O)c1ncn([C@@H]2O[C@H](CO)[C@@H](O)[C@H]2O)n1,inactive

# Species: Rattus norvegicus
# Assay: Inhibition of rat spleen IMP dehydrogenase using NAD and IMP at 200 uM up to 1 hr
# Assay type: tissue-based
# Method in brief: (§1)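 Rat spleen IMP dehydrogenase was the 30–40% (NH4)2SO4 fraction, dialyzed, at 0.66 mg protein/mL. Buffer was 0.1 M phosphate pH 7.7 with 1 mM EDTA, 0.5 mM 2-mercaptoethanol and 0.2 mM each NAD and IMP, started with IMP. A340 change against a no-IMP blank was followed at 37 °C for up to 1 h. Activity was expressed relative to the no-inhibitor rate.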
row,SMILES,inhibition
1,CO[C@H]1[C@@H](O)[C@H](n2cnc(C(N)=O)n2)O[C@@H]1COP(=O)(O)O,inactive
2,CO[C@@H]1[C@H](O)[C@@H](COP(=O)(O)O)O[C@H]1n1cnc(C(N)=O)n1,inactive
3,O=P(O)(O)OC[C@H]1O[C@@H](n2cncn2)[C@H](O)[C@@H]1O,inactive

# Biological target: not listed separately
# Assay: Inhibition of rat spleen IMP dehydrogenase using NAD and IMP up to 1 hr
# Assay type: tissue-based
# Method in brief: as §1
row,SMILES,pIC50
1,NC(=O)c1ncn([C@@H]2O[C@H](COP(=O)(O)O)[C@@H](O)[C@H]2O)n1 [RIBAVIRIN MONOPHOSPHATE],5.70
2,O=C(O)c1ncn([C@@H]2O[C@H](COP(=O)(O)O)[C@@H](O)[C@H]2O)n1,4.15
